The list is not random: actives were taken first. Their share in the collection is about 3.1%.
KCNQ1 pot: potentiators or activators of human KCNQ1 potassium channel; CHO-K1 KCNQ1, thallium flux FluxOR fluorescence; active compounds read high; B-score at 10 µM; actives 0.35% (n = 310,000); AID 2648;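 active = fluorescence ratio B-score, a plate-corrected score, at least three library SD, with initial intensity B-score within 5 SD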
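assay system = CHO-K1 cells stably expressing KCNQ1 | medium = assay buffer, equal DMSO in all wells | timing = 37 °C overnight plating, 90-min dark dye load, 20-min compound pretreatment | measured by = kinetic FluxOR thallium fluorescence, 10-s 1-Hz baseline, 110-s post-stimulus read | measure = fluorescence change relative to baseline, converted to B score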
KCNK9 block: inhibitors of human KCNK9 two-pore domain potassium channel | Q9NPC2 | HEK293 KCNK9, FluxOR thallium flux fluorescence; active compounds read low | B-score at 10 µM | actives 1.2% (n = 310,000);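 active = ratio B-score over 3 SD below the library mean, with starting fluorescence within 5 SD of its mean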;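 note: negative B-score means less thallium flux so channel inhibition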
KCNK3 block: human KCNK3 channel inhibition, primary screen. O14649. B-score at 10 µM. CHO-KCNK3 thallium flux, FluxOR fluorescence; active compounds read low. actives 0.84% (n = 340,000);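 active = B-score under library mean minus 4 SD, starting fluorescence ratio at most library mean plus 5 SD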;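 note: more negative B-score means stronger inhibition of thallium flux through KCNK3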
KCNQ1 inh: human KCNQ1 channel inhibition | P51787 | CHO-K1 KCNQ1, FluxOR thallium flux fluorescence; active compounds read high | B-score at 10 µM | actives 1.3% (n = 310,000) | AID 2642;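 active = compounds whose thallium flux B-score, printed positive for inhibition, exceeds three library SD while starting fluorescence stays within three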;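 note: channel opened by potassium depolarization with thallium stimulus after 20 min compound exposure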
hERG rescue: compounds protecting human hERG from proarrhythmic drug block; Q12809; CHO-hERG, FluxOR thallium flux, dofetilide IC70 present; activation (rescue from dofetilide block), less the hit threshold, % at 10 µM; actives 0.51% (n = 310,000); AID 1511;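 active = activation above the mean of controls blocked by dofetilide plus 5 SD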;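 note: thallium influx through hERG after potassium depolarization seen as dye fluorescence rise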
KCNQ1 block val: reconfirmed blocker of the human KCNQ1 potassium channel | shares compounds with KCNQ1 inh | KCNQ1 cell line, FluxOR thallium flux fluorescence | inhibition, % at 10 µM | actives 93% (n = 1,600);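 active = primary screen active, with duplicate mean exceeding buffer control mean plus 3 SD of buffer wells, cut at about 28% in these data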;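 note: 0% = buffer control ratio and 100% = XE991 inhibitor control ratio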
CHO KCNQ1 ctr: activity in parental CHO cells lacking KCNQ1; parental CHO-K1, FluxOR thallium flux fluorescence ratio; active compounds read low; zero means no signal rise above baseline; fluorescence ratio (Tl flux) at 10 µM; shares compounds with KCNQ1 inh; AID 588366; actives 21% (n = 1,600);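 active = mean of duplicate thallium-flux fluorescence ratios in parental host cells more than 5 SD below the buffer control mean, cut at about 0.38 in these data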;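 note: ratio is peak minus minimum fluorescence divided by baseline fluorescence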
KCNQ1 ephys val: confirmation of human KCNQ1 potassium channel inhibitors by electrophysiology; actives 20% (n = 490); KCNQ1-CHO cells, automated patch clamp current; shares compounds with KCNQ1 inh; calls only at 10 µM; AID 624120;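 active = KCNQ1 current drop exceeding 3 SD of negative control wells, seen in both duplicate runs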;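 note: steady state current during a 2 s step from -80 to +40 mV; negative values mean current inhibition and positive values mean potentiation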
KCNQ2 spec: rat KCNQ2 inhibition in KCNQ1 inhibitor specificity screen; shares compounds with KCNQ1 inh; inhibition, % at 10 µM; AID 651746; actives 71% (n = 1,600); KCNQ2 cells, FluxOR thallium flux fluorescence;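 active = mean percent inhibition of the KCNQ2 thallium signal more than 5 SD above the buffer-only control wells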;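 note: KCNQ2 expressed in CHO cells; 0% = buffer control wells and 100% = XE-991 inhibitor control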
KCNQ1-KCNE1 inh: KCNQ1 inhibitor that also blocks human KCNQ1/KCNE1 channel; shares compounds with KCNQ1 inh; KCNQ1/KCNE1 cells, FluxOR thallium flux fluorescence; inhibition, % at 10 µM; actives 77% (n = 1,600); AID 652147;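 active = mean percent inhibition of duplicate wells above the buffer-only control mean plus 3 SD of those controls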;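 note: 0% = buffer only wells and 100% = XE-991 inhibitor control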
An asterisk follows results filed as active; i = inactive; / = not tested or not shown; + = active, no number.

SMILES	KCNQ1 pot	KCNK9 block	KCNK3 block	KCNQ1 inh	hERG rescue	KCNQ1 block val	CHO KCNQ1 ctr	KCNQ2 spec	KCNQ1-KCNE1 inh	others
Cc1ccc(NC(=O)C2CCN(S(=O)(=O)c3ccc4c(c3)NC(=O)C(C)S4)CC2)cc1C (configuration not stated)	i	i	i	8*	-9.6	138.5*	0.48	117.0%*	128.5%*	KCNQ1 ephys val=i
c1ccc(-c2csc3ncnc(NCC4COc5ccccc5O4)c23)cc1 (configuration not stated)	i	i	i	9*	-10.6	151.0*	0.351*	131.7%*	+
CCC(C)(C)NC(=O)C(c1cccs1)N(C(=O)c1ccn[nH]1)c1ccccc1 (configuration not stated)	i	i	i	i	-9.0	/	/	/	/
Cc1cc(Nc2ccccc2)nc2cc(O)ccc12	i	i	i	7*	-19.4	39.5*	0.472	i	i
CC(=O)Nc1sc(/C(C#N)=C/c2ccc(Cl)c(Cl)c2)nc1-c1ccc(C)cc1	i	i	i	16*	-18.6	+	0.23*	i	i
COC(=O)c1c(NC(=O)c2nc3ccccc3s2)sc2c1CCN(C(C)=O)C2	/	/	i	/	/	/	/	/	/
Cc1n[nH]c(C)c1NC(=O)CSc1nnnn1-c1cccc(F)c1	/	/	i	/	/	/	/	/	/
CCN(CC)S(=O)(=O)c1cc(C)ccc1NC(=S)Nc1cccnc1	i	i	i	10*	-12.7	68.5*	0.488	61.3%*	47.5%*
CC(C)(C)NCC(O)COc1ccccc1C(=O)CCc1ccccc1 (configuration not stated)	i	i	i	i	0.8	/	/	/	/
Cc1ccc(NC(=O)c2sc3nc(C)nc(N4CCN(c5ccccn5)CC4)c3c2C)c(C)c1	i	i	i	8*	-12.9	84.5*	0.465	97.3%*	98.5%*
Cc1cc(=O)n(CC(=O)NC2CC2)c2c1c(C)nn2-c1ccccc1	i	i	i	7*	-9.2	79.5*	0.457	i	93.5%*
O=C(Nc1ccc(Oc2ccc3ccccc3c2)cc1)c1ccco1	i	i	i	14*	-22.9	150.5*	0.354*	i	186.0%*
O=C(CCS(=O)(=O)c1ccccc1)N(CCCN1CCOCC1)c1nc2ccc(F)cc2s1	i	i	i	i	-15.9	/	/	/	/
O=C(CCCOc1ccc(Br)cc1)Nc1nnc(C2CC2)s1	/	/	i	/	/	/	/	/	/
O=C(OCn1ncc(Cl)c(Cl)c1=O)c1ccc(C(F)(F)F)cc1	i	i	i	i	-11.8	/	/	/	/
c1ccc(Cn2ncc3c(N4CCN(C(c5ccccc5)c5ccccc5)CC4)ncnc32)cc1	i	i	i	10*	9.4*	+	0.376*	i	i
COC(=O)c1[nH]c2cc(C)ccc2c1NC(=O)CN1CCCc2ccccc21	i	i	i	8*	-12.3	71.5*	0.439	93.3%*	81.5%*
Cc1ccc(-c2noc(C3CCCN(C(=O)c4cccc(F)c4)C3)n2)cc1 (configuration not stated)	i	i	i	i	-9.2	/	/	/	/
CCOc1ccc(N2CC(C(=O)N3CCN(C(=O)c4ccco4)CC3)CC2=O)cc1 (configuration not stated)	i	i	i	i	-5.0	/	/	/	/
N#Cc1ccccc1S(=O)(=O)N1CCN(C(=O)c2cn(-c3ccccc3)nc2-c2cccnc2)CC1	/	/	i	/	/	/	/	/	/
O=c1c2sc3nc(N4CCOCC4)c4c(c3c2ncn1CCc1ccccc1)CCCC4	i	i	i	9*	-10.5	102.5*	0.445	92.0%*	103.0%*	KCNQ1 ephys val=i
O=C(Nc1cc(Cl)cc(Cl)c1)C(c1ccccc1)N1CCCCC1 (configuration not stated)	i	i	i	8*	-8.1	120.5*	0.363*	122.3%*	114.0%*
CCSC1=C(C#N)C2(CCCCC2)C(C#N)=C(N)N1	i	i	i	i	-21.0	/	/	/	/
COc1cc(C(F)(F)F)ccc1C(=O)NCCc1ccco1	i	i	i	i	-3.0	/	/	/	/
CCOC(=O)C1=CN(CC)CCC1=O	/	/	i	/	/	/	/	/	/
SMILES	KCNQ1 pot	KCNK9 block	KCNK3 block	KCNQ1 inh	hERG rescue	KCNQ1 block val	CHO KCNQ1 ctr	KCNQ2 spec	KCNQ1-KCNE1 inh	others
O=C(Nc1ccccc1)Nc1nc(-c2ccc(F)c(F)c2)cs1	i	i	i	6*	-6.1	72.0*	0.468	83.7%*	81.5%*
Cc1ccc(OCCCCn2cnc3ccccc32)c(C)c1	i	i	i	9*	-11.0	115.5*	0.512	74.0%*	81.5%*	KCNQ1 ephys val=i
O=C1CCCN1CCCN1CC(C(=O)N(CCO)Cc2ccccc2)CCC1=O (configuration not stated)	i	i	i	i	-6.0	/	/	/	/
CCC(=O)N(Cc1ccco1)c1nc(C(=O)Nc2ccc(Cl)cc2)c(C)s1	i	i	i	9*	-13.6	87.5*	0.454	63.3%*	111.0%*
Nc1cc(C(=O)OCC(=O)N2CCC(Cc3ccccc3)CC2)ccc1Cl	/	/	i	/	/	/	/	/	/
OCC[C@H]1C[C@H](O)[C@@H](O)[C@@]2(OCCCc3ccccc32)O1	/	/	i	/	/	/	/	/	/
N#Cc1ccc(NC(=O)Nc2cccc(C#N)c2)cc1	i	i	i	7*	-26.0	49.0*	0.494	i	i
CCOC(=O)c1c(NC(=O)CSc2nnc(-c3c[nH]c4ccccc34)n2C)sc2c1CCCC2	i	i	i	7*	-21.5	64.0*	0.458	65.3%*	i
COc1ccc2c(c1)O[C@H](c1ccc3c(c1)OCO3)[C@@H](OC(=O)N[C@H](C)C1CCCCC1)C2=O	i	i	/	i	-3.1	/	/	/	/
Clc1ccc(Cl)c2sc(N3CCOCC3)nc12	i	i	i	8*	-0.3	25.5*	0.466	i	i
COc1cc(NC(=O)COc2cc(O)c3c(c2)OC(C)(C)CC3=O)cc(OC)c1	i	i	i	i	-5.0	/	/	/	/
O=C(NNC(=S)NCc1ccccc1)c1ccc(Br)o1	i	i	i	i	-2.1	/	/	/	/
COCCn1c(SCC(=O)Nc2cccc(F)c2)nc2c(c1=O)SCC2	i	i	i	i	-6.7	/	/	/	/
Cc1ccc(Cn2c(=N)n(CC(O)COc3ccccc3)c3ccccc32)cc1 (configuration not stated)	i	-7.6*	i	6*	-24.2	129.5*	0.48	68.0%*	i	KCNQ1 ephys val=i

Bioassay records (PubChem BioAssay)
